Reference: ChEMBL document CHEMBL1125113, “(S)-5-fluoro-8-hydroxy-2-(dipropylamino)tetralin: a putative 5-HT1A-receptor antagonist” (J Med Chem, 1990)

What was measured:
[1] = molecular target: T1, Aromatic-L-amino-acid decarboxylase (Homo sapiens) (UniProt P20711); assay: The effect on the accumulation of DOPA in rat brain(limbic), by subcutaneous administration at a dose of 10(umol/kg); assay type: functional, organism-based; conditions: target entry is the homologue from another species
T1 sequence (whole entry): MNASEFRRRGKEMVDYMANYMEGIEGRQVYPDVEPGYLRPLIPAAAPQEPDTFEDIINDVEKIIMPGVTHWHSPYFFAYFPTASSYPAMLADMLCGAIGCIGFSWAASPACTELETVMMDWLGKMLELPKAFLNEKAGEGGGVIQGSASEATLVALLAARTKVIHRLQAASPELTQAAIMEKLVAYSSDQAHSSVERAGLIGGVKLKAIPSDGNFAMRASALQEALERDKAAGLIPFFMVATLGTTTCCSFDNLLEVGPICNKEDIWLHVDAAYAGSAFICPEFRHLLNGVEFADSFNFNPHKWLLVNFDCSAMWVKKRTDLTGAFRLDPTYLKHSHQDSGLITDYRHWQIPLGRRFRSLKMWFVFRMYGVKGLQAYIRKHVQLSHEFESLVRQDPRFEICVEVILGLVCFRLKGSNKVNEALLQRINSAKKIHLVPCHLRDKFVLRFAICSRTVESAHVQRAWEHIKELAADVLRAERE
Method in brief: (§1)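 Nonpretreated rats received the test drug sc 60 min before death. The decarboxylase inhibitor NSD 1015 (287 µmol/kg sc) was given 30 min before death. Brain 5-HTP and DOPA in limbic and striatal regions were measured by HPLC with electrochemical detection. Values are means ± SEM, with n = 9 controls and 5–7 per experimental group.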

Rattus norvegicus [2] = assay: The effect on the accumulation of 5-HTP in rat brain(limbic), by subcutaneous administration at a dose of 10(umol/kg); assay type: functional; method in brief: as §1
[3] = molecular target: T2, 5-hydroxytryptamine receptor 1A (Rattus norvegicus, UniProt P19327); assay: Binding affinity towards 5-hydroxytryptamine 1A receptor sites in cortical membranes using [3H]8-OH-DPAT as radioligand; assay type: cell membranes
T2 sequence (P19327 whole entry): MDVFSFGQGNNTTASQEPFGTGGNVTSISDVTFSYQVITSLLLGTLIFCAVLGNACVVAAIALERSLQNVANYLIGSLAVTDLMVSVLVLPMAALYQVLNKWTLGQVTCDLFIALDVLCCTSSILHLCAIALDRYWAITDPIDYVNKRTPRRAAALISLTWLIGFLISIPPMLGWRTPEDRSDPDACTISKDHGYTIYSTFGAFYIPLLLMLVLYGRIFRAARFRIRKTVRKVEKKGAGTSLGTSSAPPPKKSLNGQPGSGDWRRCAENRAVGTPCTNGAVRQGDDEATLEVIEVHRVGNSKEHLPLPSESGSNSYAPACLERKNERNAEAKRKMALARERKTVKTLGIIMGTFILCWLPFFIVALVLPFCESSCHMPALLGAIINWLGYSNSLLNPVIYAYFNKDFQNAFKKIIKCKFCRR

[4] = molecular target: T1, Aromatic-L-amino-acid decarboxylase (Homo sapiens); assay: The effect on the accumulation of DOPA in rat brain(striatum), by subcutaneous administration at a dose of 10(umol/kg); assay type: functional, organism-based; conditions: target entry is the homologue from another species; method in brief: as §1
Rattus norvegicus [5] = assay: The effect on the accumulation of 5-HTP in rat brain(striatum), by subcutaneous administration at a dose of 32(umol/kg); assay type: functional; method in brief: as §1
[6] = molecular target: T1, Aromatic-L-amino-acid decarboxylase (Homo sapiens); assay: The effect on the accumulation of DOPA in rat brain(striatum), by subcutaneous administration at a dose of 0.32(umol/kg); assay type: functional, organism-based; conditions: target entry is the homologue from another species; method in brief: as §1
[7] = molecular target: T1, Aromatic-L-amino-acid decarboxylase (Homo sapiens); assay: The effect on the accumulation of DOPA in rat brain(limbic), by subcutaneous administration at a dose of 0.32(umol/kg); assay type: functional, organism-based; conditions: target entry is the homologue from another species; method in brief: as §1
Rattus norvegicus [8] = assay: The effect on the accumulation of 5-HTP in rat brain(striatum), by subcutaneous administration at a dose of 0.32(umol/kg); assay type: functional; method in brief: as §1
Rattus norvegicus [9] = assay: The effect on the accumulation of 5-HTP in rat brain(limbic), by subcutaneous administration at a dose of 0.32(umol/kg); assay type: functional; method in brief: as §1
Rattus norvegicus [10] = assay: The effect on the accumulation of 5-HTP in rat brain(striatum), by subcutaneous administration at a dose of 10(umol/kg); assay type: functional; method in brief: as §1

Compound | Potencymean [1] | Potencymean (Rattus norvegicus [2]) | Ki [3] | Potencymean [4] | Potencymean (Rattus norvegicus [5]) | Potencymean [6] | Potencymean [7] | Potencymean (Rattus norvegicus [8]) | Potencymean (Rattus norvegicus [9]) | Potencymean (Rattus norvegicus [10])
CCCN(CCC)[C@H]1CCc2c(F)ccc(O)c2C1 | 324 ng/g | 152 ng/g | 52 nM | < 682 ng/g | 91.4 ng/g |  |  |  |  | 
CCCN(CCC)[C@@H]1CCc2cccc(O)c2C1 |  |  |  |  |  | 909 ng/g | 371 ng/g | <53.3 ng/g | <103 ng/g | 
CCCN(CCC)[C@@H]1CCc2c(F)ccc(O)c2C1 | 398 ng/g | <86.5 ng/g | 6.1 nM | 1190 ng/g |  |  |  |  |  | <59.7 ng/g
